Source: ChEMBL document CHEMBL4138152, “Exploring the tetrahydroisoquinoline thiohydantoin scaffold blockade the androgen receptor as potent anti-prostate cancer agents” (Eur J Med Chem, 2018)
Calls of active or inactive are those of the source. The rule behind the calls is not given here.

What was measured:
DU-145 = experiment: Antiproliferative activity against human DU145 cells after 3 days by MTT assay; type: functional, cell-based; details: DU-145, 72 h
How it was run: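 DU145 cells kept in RPMI-1640 with 10% FBS, 37 °C, 5% CO2. Seeded at 7,000 cells/well and left 24 h. Serial dilutions of compound or DMSO added, then 3 d incubation. MTT (5 mg/mL) added for 4 h, formazan dissolved in DMSO, absorbance read at 492 nm. Triplicate or more; IC50 reported as mean.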

[1] = molecular target: T1, Androgen receptor (Homo sapiens) (UniProt P10275); details: at 10 µM
T1 sequence (whole entry): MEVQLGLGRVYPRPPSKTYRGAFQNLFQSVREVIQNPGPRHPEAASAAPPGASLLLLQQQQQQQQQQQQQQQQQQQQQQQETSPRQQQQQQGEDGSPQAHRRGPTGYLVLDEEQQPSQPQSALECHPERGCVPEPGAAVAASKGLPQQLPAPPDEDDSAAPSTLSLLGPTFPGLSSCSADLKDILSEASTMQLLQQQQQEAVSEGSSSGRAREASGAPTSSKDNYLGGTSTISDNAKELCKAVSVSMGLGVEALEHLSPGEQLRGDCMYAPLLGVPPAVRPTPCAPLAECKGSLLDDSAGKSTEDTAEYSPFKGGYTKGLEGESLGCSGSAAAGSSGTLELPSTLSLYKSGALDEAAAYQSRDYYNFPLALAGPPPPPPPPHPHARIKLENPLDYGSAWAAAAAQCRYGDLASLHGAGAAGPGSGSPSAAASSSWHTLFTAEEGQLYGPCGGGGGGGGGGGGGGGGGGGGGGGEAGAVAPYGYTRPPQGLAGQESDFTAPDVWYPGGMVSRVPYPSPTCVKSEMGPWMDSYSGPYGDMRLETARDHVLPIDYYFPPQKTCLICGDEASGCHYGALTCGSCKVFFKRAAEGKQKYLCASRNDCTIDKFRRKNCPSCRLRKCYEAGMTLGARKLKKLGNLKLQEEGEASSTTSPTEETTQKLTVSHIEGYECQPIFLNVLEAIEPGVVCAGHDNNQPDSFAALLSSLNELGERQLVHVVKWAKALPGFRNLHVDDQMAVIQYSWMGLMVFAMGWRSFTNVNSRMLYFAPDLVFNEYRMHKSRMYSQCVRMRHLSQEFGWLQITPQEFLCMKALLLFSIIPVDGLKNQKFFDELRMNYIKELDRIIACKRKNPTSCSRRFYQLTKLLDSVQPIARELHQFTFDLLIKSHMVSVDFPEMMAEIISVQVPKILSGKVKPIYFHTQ

LNCaP = experiment: Antiproliferative activity against human LNCAP cells after 3 days by MTT assay; type: functional, cell-based; details: 72 h
How it was run: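 LNCaP cells kept in RPMI-1640 with 10% FBS, 37 °C, 5% CO2. Seeded at 10,000 cells/well and left 24 h. Serial dilutions of compound or DMSO added, then 3 d incubation. MTT (5 mg/mL) added for 4 h, crystals dissolved in DMSO, absorbance read at 492 nm. Triplicate or more; IC50 reported as mean.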

[2] = Elimination half life in rat administered via gavage by HPLC-MS/MS method; type: ADME, organism-based; details: in vivo, po, read-out: beta t1/2 (converted)
How it was run: (§1)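 Rats 180–220 g, n = 3 per group; compound dissolved in water, single gavage dose of 5.0 mg/kg. Plasma quantified by HPLC-MS/MS. Parameters derived from mean plasma concentration by noncompartmental analysis.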

[3] = AUC (0 to t) in rat administered via gavage by HPLC-MS/MS method; type: ADME, organism-based; details: in vivo, po; how it was run: as §1
[4] = Clearance in rat administered via gavage by HPLC-MS/MS method; type: ADME, organism-based; details: in vivo, po; how it was run: as §1
[5] = Tmax in rat administered via gavage by HPLC-MS/MS method; type: ADME, organism-based; details: in vivo, po; how it was run: as §1
[6] = Cmax in rat administered via gavage by HPLC-MS/MS method; type: ADME, organism-based; details: in vivo, po; how it was run: as §1
Androgen receptor = molecular target: T2, Androgen receptor (Homo sapiens, UniProt P10275); type: cell-based
T2 sequence (P10275 whole entry): T1 sequence (whole entry)

[7] = molecular target: T1, Androgen receptor (Homo sapiens); details: at 10 µM; remark: listed apart in the source

Compound	IC50 (DU-145)	inhibition [1]	IC50 (LNCaP)	half-life [2]	AUC(0-t) [3]	CL/F [4]	Tmax [5]	Cmax [6]	IC50 (Androgen receptor)	inhibition [7]
CCCCS(=O)(=O)Nc1ccc2c(c1)CN1C(=S)N(c3ccc(C#N)c(C(F)(F)F)c3)C(=O)C1C2 (stereo unspecified)	> 200 µM	29.5%	3.12 µM							
CCOC(=O)CCCOc1c(Br)cc2c(c1Br)CN1C(=S)N(c3ccc(C#N)c(C(F)(F)F)c3)C(=O)C1C2 (stereo unspecified)	21.9 µM	inactive	6.3 µM							
CCCC(=O)Nc1ccc2c(c1)CN1C(=S)N(c3ccc(C#N)c(C(F)(F)F)c3)C(=O)C1C2 (stereo unspecified)	> 200 µM	45.5%	10.8 µM							
COc1ccc2c(c1)CN1C(=S)N(c3ccc(C#N)c(C(F)(F)F)c3)C(=O)C1C2 (stereo unspecified)	60.4 µM	inactive	100 µM							
CNC(=O)c1ccc(N2C(=S)N(c3ccc(C#N)c(C(F)(F)F)c3)C(=O)C2(C)C)cc1F [ENZALUTAMIDE]	46.1 µM		12.5 µM							
N#Cc1ccc(N2C(=O)C3Cc4ccc(OC5CCCCC5)cc4CN3C2=S)cc1C(F)(F)F (stereo unspecified)	98.1 µM	61.6%	8.5 µM							
N#Cc1ccc(N2C(=O)C3Cc4ccccc4CN3C2=S)cc1F (stereo unspecified)	37.1 µM	inactive	70.3 µM							
CC(C)COc1ccc2c(c1)CN1C(=S)N(c3ccc(C#N)c(C(F)(F)F)c3)C(=O)C1C2 (stereo unspecified)	52.6 µM	61.5%	10.6 µM							
N#Cc1ccc(N2C(=O)C3Cc4cc(Br)c(O)c(Br)c4CN3C2=S)cc1C(F)(F)F (stereo unspecified)	11.4 µM	6.1%	11.1 µM							
CCCOc1ccc2c(c1)CN1C(=S)N(c3ccc(C#N)c(C(F)(F)F)c3)C(=O)C1C2 (stereo unspecified)	62.3 µM	54%	11.6 µM							
CNC(=O)c1cc2c(cc1F)CC1C(=O)N(c3ccc(C#N)c(F)c3)C(=S)N1C2 (stereo unspecified)	85.4 µM	26.7%	116 µM							
N#Cc1ccc(N2C(=O)C3Cc4ccc(O)cc4CN3C2=S)cc1C(F)(F)F (stereo unspecified)	> 200 µM	85.7%	50.7 µM							
N#Cc1ccc(N2C(=O)C3Cc4ccc(N)cc4CN3C2=S)cc1C(F)(F)F (stereo unspecified)	89.7 µM	37.8%	18.9 µM							
CS(=O)(=O)Nc1ccc2c(c1)CN1C(=S)N(c3ccc(C#N)c(C(F)(F)F)c3)C(=O)C1C2 (stereo unspecified)	> 200 µM	13.6%	31.1 µM							
CCOC(=O)Nc1ccc2c(c1)CN1C(=S)N(c3ccc(C#N)c(C(F)(F)F)c3)C(=O)C1C2 (stereo unspecified)	90.1 µM	45.4%	6.3 µM	34.4 h	7030 ng·h/mL	9.5 mL/min/kg	2 h	641 ng/mL		
N#Cc1ccc(N2C(=O)C3Cc4ccccc4CN3C2=S)cc1C(F)(F)F (stereo unspecified)	> 200 µM	89%	31.1 µM	5.13 h	3860 ng·h/mL	20.5 mL/min/kg	2 h	387 ng/mL		

Compound	IC50 (DU-145)	inhibition [1]	IC50 (LNCaP)	half-life [2]	AUC(0-t) [3]	CL/F [4]	Tmax [5]	Cmax [6]	IC50 (Androgen receptor)	inhibition [7]
N#Cc1ccc(N2C(=O)C3Cc4ccccc4N3C2=S)cc1C(F)(F)F (stereo unspecified)			15.3 µM	10.4 h	2860 ng·h/mL	26.5 mL/min/kg	2 h	452 ng/mL	18.7 µM	
CC(=O)Nc1ccc2c(c1)CN1C(=S)N(c3ccc(C#N)c(C(F)(F)F)c3)C(=O)C1C2 (stereo unspecified)	> 200 µM	25%	83.8 µM							
COc1c(Br)cc2c(c1Br)CN1C(=S)N(c3ccc(C#N)c(C(F)(F)F)c3)C(=O)C1C2 (stereo unspecified)	33.8 µM	4.6%	19.1 µM							
CC(C)Oc1ccc2c(c1)CN1C(=S)N(c3ccc(C#N)c(C(F)(F)F)c3)C(=O)C1C2 (stereo unspecified)	91.6 µM	45.4%	8.6 µM							
CCOc1ccc2c(c1)CN1C(=S)N(c3ccc(C#N)c(C(F)(F)F)c3)C(=O)C1C2 (stereo unspecified)	40.9 µM	47.1%	22.6 µM							
CCC(=O)Nc1ccc2c(c1)CN1C(=S)N(c3ccc(C#N)c(C(F)(F)F)c3)C(=O)C1C2 (stereo unspecified)	> 200 µM	4.5%	19.5 µM							
CNC(=O)c1cc2c(cc1F)CC1C(=O)N(c3ccc(C#N)c(C(F)(F)F)c3)C(=S)N1C2 (stereo unspecified)	> 200 µM	47.1%	28.1 µM							
CCOC(=O)CCCOc1ccc2c(c1)CN1C(=S)N(c3ccc(C#N)c(C(F)(F)F)c3)C(=O)C1C2 (stereo unspecified)	15.4 µM	43.9%	18.8 µM							
N#Cc1ccc(N2C(=O)C3Cc4cc([N+](=O)[O-])ccc4CN3C2=S)cc1C(F)(F)F (stereo unspecified)	> 200 µM	inactive	56.4 µM							
N#Cc1ccc(N2C(=O)C3Cc4ccc([N+](=O)[O-])cc4CN3C2=S)cc1C(F)(F)F (stereo unspecified)	> 200 µM	59.8%	43 µM							
N#Cc1ccc(N2C(=O)C3Cc4cc(Cl)c(O)c(Cl)c4CN3C2=S)cc1C(F)(F)F (stereo unspecified)	17.1 µM	36%	14 µM							
CCOC(=O)Nc1cc2c(cc1F)CC1C(=O)N(c3ccc(C#N)c(C(F)(F)F)c3)C(=S)N1C2 (stereo unspecified)	> 200 µM	85.1%	13.4 µM	24.7 h	30000 ng·h/mL	2.43 mL/min/kg	4 h	2290 ng/mL	7.39 µM	Active
CC12Cc3ccccc3CN1C(=S)N(c1ccc(C#N)c(C(F)(F)F)c1)C2=O (stereo unspecified)	> 200 µM	26.2%	65.3 µM							
N#Cc1ccc(N2C(=O)C3Cc4cc(N)ccc4CN3C2=S)cc1C(F)(F)F (stereo unspecified)	> 200 µM	14.2%	73 µM							
N#Cc1ccc(N2C(=O)C3Cc4cc(I)c(O)c(I)c4CN3C2=S)cc1C(F)(F)F (stereo unspecified)	22.1 µM	27.3%	16.3 µM							
CC(C)(C)C(=O)Nc1ccc2c(c1)CN1C(=S)N(c3ccc(C#N)c(C(F)(F)F)c3)C(=O)C1C2 (stereo unspecified)	83.2 µM	inactive	21.2 µM							
